# Laboratory results as given in publication PMC8418994 (Structure (London, England : 1993), 2021).
# Legend:
# [Y473E]-PPARγ LBD [1] = Isothermal titration calorimetry; type: binding, human; conditions: ITC at 25°C; Figure S7; in words
# Procedure, shortened: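 Human PPARγ LBD Y473E mutant (residues 203–477), expressed His-tagged in E. coli BL21(DE3), purified by Ni-NTA and gel filtration. Protein at 30 μM in the cell; test compound at 300 μM in the syringe. Both in 20 mM potassium phosphate pH 7.4, 50 mM KCl, 5 mM TCEP, 0.5 mM EDTA, 0.17% DMSO. A 0.4 μL pre-injection, then nineteen 2 μL injections at 25°C, stirring 1200 rpm.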
# [Y473E]-PPARγ LBD [2] = TR-FRET coregulator interaction assay; type: biochemical, human
# PPARγ LBD = target: T1, PPARγ LBD (Homo sapiens, UniProt P37231); test: TR-FRET fluorescent tracer ligand displacement assay; type: binding
# T1 sequence (P37231 203-477 isoform P37231-2): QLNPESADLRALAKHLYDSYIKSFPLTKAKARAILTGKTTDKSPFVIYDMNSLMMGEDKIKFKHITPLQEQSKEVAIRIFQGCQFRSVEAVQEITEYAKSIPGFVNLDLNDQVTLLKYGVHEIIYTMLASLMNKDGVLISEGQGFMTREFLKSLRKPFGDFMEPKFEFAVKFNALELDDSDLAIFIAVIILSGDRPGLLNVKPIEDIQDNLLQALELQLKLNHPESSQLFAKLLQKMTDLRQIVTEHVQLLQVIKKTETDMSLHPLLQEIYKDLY
SMILES,binding affinity to [Y473E]-PPARγ LBD ([Y473E]-PPARγ LBD [1]),concentration-dependent effect on interaction of the TRAP220/MED1 coactivator peptide ([Y473E]-PPARγ LBD [2]),Ki (PPARγ LBD)
CN(CCOc1ccc(C[C@H](Nc2ccccc2C(=O)c2ccccc2)C(=O)O)cc1)c1ccccn1 [GW1929],reasonably high affinity,essentially no concentration-dependent effect,
Cc1oc(-c2ccccc2)nc1CCC(=O)c1ccc(CC2SC(=O)NC2=O)cc1 (stereo not drawn) [darglitazone],,,≤ 1 nM
